Assay outcomes: PubChem BioAssay, several laboratories
Candida biofilm = kills Candida albicans biofilms. C. albicans biofilm + clotrimazole, Alamar Blue. inhibition, % at 6 µM. hit rate 0.14% among 85,000. AID 834;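 active means inhibition above 20%; inactive means inhibition below 20%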;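 further: preformed 24 hr biofilms exposed to compound for 48 hr; 0% = biofilm without compound and 100% = blank killed by clotrimazole plus chlorhexidine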
PostGolgi ctrl = yeast control strain growth, post-Golgi counter-screen | efflux-deficient yeast background strain, growth absorbance A615, 16 h | inhibition, % at 10 µM | hit rate 5% among 98,000
PostGolgi yeast = growth inhibition of a yeast mutant, post-Golgi transport screen; post-Golgi transport phenotypic cell assay; inhibition, % at 10 µM; hit rate 0.9% among 98,000; AID 739;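 further: yeast cells grown in 1536-well plates; yeast grown about 18 h at 30C before absorbance read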
PTK2B oligo ant = antagonists of human Pyk2 oligomerization; hit rate 0.83% among 99,000; z-score (the deposit names both 25 µM and 10 µM); Q14289; Q293 cells, Pyk2 FERM NanoBiT luminescence; stronger effect = lower value; AID 1347419;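 active means Z-score of -3 or lower, scaled per plate to the spread of control and sample wells; inactive means z-score above -3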;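 further: negative z-score means lost luminescence so less FERM oligomerization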
Target sequence (Q14289 whole entry, looked up): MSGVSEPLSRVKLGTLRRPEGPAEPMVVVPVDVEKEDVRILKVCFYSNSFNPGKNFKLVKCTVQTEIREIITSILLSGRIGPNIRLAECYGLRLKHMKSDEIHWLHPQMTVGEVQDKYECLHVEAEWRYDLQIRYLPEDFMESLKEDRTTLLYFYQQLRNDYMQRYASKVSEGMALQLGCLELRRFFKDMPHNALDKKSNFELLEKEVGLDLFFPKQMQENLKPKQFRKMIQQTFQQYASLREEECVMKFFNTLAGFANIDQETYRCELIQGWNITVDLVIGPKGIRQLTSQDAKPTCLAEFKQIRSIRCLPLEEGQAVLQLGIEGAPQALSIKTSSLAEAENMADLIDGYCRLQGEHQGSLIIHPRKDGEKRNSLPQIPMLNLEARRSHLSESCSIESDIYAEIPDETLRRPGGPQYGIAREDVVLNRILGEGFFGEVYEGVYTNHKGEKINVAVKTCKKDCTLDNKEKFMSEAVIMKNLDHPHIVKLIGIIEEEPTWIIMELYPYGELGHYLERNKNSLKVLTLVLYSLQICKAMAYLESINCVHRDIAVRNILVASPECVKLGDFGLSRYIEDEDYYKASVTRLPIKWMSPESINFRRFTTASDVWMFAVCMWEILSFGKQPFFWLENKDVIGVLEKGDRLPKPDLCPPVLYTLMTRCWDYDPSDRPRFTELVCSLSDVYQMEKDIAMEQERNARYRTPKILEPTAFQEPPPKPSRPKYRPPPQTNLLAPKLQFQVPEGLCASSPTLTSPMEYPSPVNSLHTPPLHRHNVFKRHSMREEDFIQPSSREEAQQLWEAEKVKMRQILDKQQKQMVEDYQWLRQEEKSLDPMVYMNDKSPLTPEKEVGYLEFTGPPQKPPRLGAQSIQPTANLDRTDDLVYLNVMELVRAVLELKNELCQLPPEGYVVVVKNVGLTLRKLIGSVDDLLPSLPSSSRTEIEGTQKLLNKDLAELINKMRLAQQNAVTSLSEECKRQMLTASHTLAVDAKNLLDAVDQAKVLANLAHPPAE
Ecoli tolC = growth inhibitors of E. coli BW25113 tolC mutant | OD615 | growth inhibition, % at 10 µM (by protocol) | hit rate 2.2% among 65,000 | AID 573;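 active means growth inhibition at or above a cutoff equal to the mean over every tested compound plus 3 SD, cut at about 60% in these data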;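 further: growth measured after 20 h incubation at 37 °C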
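Test system – E. coli BW25113 ΔtolC::kan, tolC deletion mutant strain · Detection – OD at 615 nm · Buffer or medium – LB with kanamycin 50 µg/mL · Times – 20 h compound exposure of bacteria at 37 °C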
Ecoli WT expand = growth inhibitors of E. coli BW25113 wild type; OD600 absorbance; growth inhibition, % at 100 µM; hit rate 0.15% among 98,000; AID 710;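 active means growth inhibition above about 50% at one test dose, limit read from the data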;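 further: growth measured after 20 h incubation at 37 °C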
Active calls of the source: *; / = no result shown. Shown are actives, neighbours in structure and some others; about 6.5% of the full set was active somewhere. Unless noted, no stated cut-off is given here; in the data, active means inhibition above about 30%; inactive means the rest.

SMILES	Candida biofilm	PostGolgi ctrl	PostGolgi yeast	PTK2B oligo ant	Ecoli tolC	Ecoli WT expand
OC(CN1CCN(c2ccccn2)CC1)Cn1c2ccc(Cl)cc2c2cc(Cl)ccc21 (stereo not drawn)	4	97*	97*	0.18	/	-4
c1csc(-c2nc3nc4ccccc4nc3n2Cc2ccc3c(c2)OCO3)c1	5	44*	-6	-2.3	66*	-4
O=C(CCCCn1c(=O)[nH]c2ccccc2c1=O)N1CCN(c2cccc(C(F)(F)F)c2)CC1	2	7	1	-1.6	19	4
CC(C)n1c(SCC(=O)N2c3ccccc3Sc3ccccc32)nc2c1c(=O)n(C)c(=O)n2C	5	39*	21	-0.88	19	-9
O=P(OC1CCCCC1)(OC1CCCCC1)C(O)c1ccc(Cl)cc1Cl (stereo not drawn)	7	9	-4	-1.6	/	-5
CC(C)C(OC(=O)c1cccs1)C(=O)NCc1cccs1 (stereo not drawn)	9	-1	-1	1.4	5	5
CC(C)Oc1ccc(Cn2c(=O)sc3ccccc32)cc1	2	/	/	-3.3*	/	/
CCC(C)NS(=O)(=O)c1ccc(NS(C)(=O)=O)cc1 (stereo not drawn)	5	19	48*	0.23	-11	4
COCc1cc(C)nc2sc3c(=O)n(Cc4ccco4)nnc3c12	1	2	-4	/	4	-4
COc1ccc(Cc2c(O)nc(SCC(=O)N3CCCCCC3)[nH]c2=O)cc1	6	/	/	0.4	/	/
CC(C)CCn1c(N2CCN(c3cccc(Cl)c3)CC2)nc2c1c(=O)[nH]c(=O)n2C	/	35*	3	-0.12	33	-3
Cc1cc(N2CCN(c3ccccc3)CC2)nc(NCc2ccccc2)n1	4	47*	1	0.21	53	-4
O=C(N/N=C/c1cccc(Oc2ccccc2)c1)c1ccccc1Br	/	33*	-4	-2.4	/	-8
CCn1cc(Br)c(C(=O)Nc2ccc(OC)cc2)n1	1	-3	-5	-0.23	5	16
COc1ccccc1NC(=O)c1cc2n(n1)C(C(F)(F)F)CC(c1ccc3c(c1)OCO3)N2 (stereo not drawn)	-1	37*	12	-0.34	47	-6
Cc1ccc(NC(=O)CS(=O)CC(=O)NC(C)CCc2ccco2)cc1Cl (stereo not drawn)	5	47*	8	0.61	9	-6
CCn1c(=NC(=O)CN2C(=O)CCC2=O)sc2c(OC)ccc(OC)c21	/	16	-3	/	1	1
CCOC(=O)c1ccc(-c2c(C(=O)OCC)oc3cc(O)c(CC)cc3c2=O)o1	6	12	-10	-3.7*	56	5
COc1ccccc1NC(=O)c1ccc(Br)o1	8	-2	-3	0.04	14	8
CCSc1nnc(-c2cnn(-c3ccccc3)c2-n2cccc2)n1C	10	6	2	-0.07	/	2
CC(C)N1C(=O)CCC1C(=O)N1CCCc2ccccc21 (stereo not drawn)	0	1	6	0.27	-16	-1
Cc1ccccc1Cn1nc(C)c(NC(=O)c2noc3c2CCc2ccccc2-3)c1C	3	38*	25	/	68*	-17
CCOC(=O)c1cc(-c2ccccc2)sc1NC(=O)C(C)Sc1nnnn1C (stereo not drawn)	4	64*	73*	-1.9	16	-20
CCOc1ccccc1C(=O)NC(C)c1ccc2c(c1)OCO2 (stereo not drawn)	11	23	-3	-1.1	22	1
O=C(c1c[nH]c2ccccc12)C(O)C(c1ccccc1)N1CCOCC1 (stereo not drawn)	7	7	-1	0.5	-2	5
SMILES	Candida biofilm	PostGolgi ctrl	PostGolgi yeast	PTK2B oligo ant	Ecoli tolC	Ecoli WT expand
O=C(C1CC=CCC1)N1CCN(C(=O)C2CC=CCC2)CC1 (stereo not drawn)	6	/	/	0.11	/	/
CCc1cc2cccc(C)c2nc1SCC(=O)N1CCN(C(=O)c2ccco2)CC1	6	36*	-4	-1	29	0
Cc1ccc(S(=O)(=O)NC(C)C(c2cccs2)N2CCN(c3ccccc3)CC2)cc1 (stereo not drawn)	11	47*	-9	/	/	-14
OCCN1CCN(c2nc(-c3ccccc3)c3cc(Cl)ccc3n2)CC1	8	9	11	-0.56	100*	17
COc1ccc(-c2[nH]ncc2-c2ccc3c(c2)OCCO3)c(O)c1	/	3	13	-2.2	98*	3
COC(=O)c1ccc(CNC(=O)/C=C/c2cc([N+](=O)[O-])ccc2OC(F)F)cc1	/	4	-2	-0.98	/	0
COc1cc(CNC2CCCC2)cc(Cl)c1OCc1ccc(F)cc1	/	44*	-1	-0.31	/	24
O=C(CC(=O)c1ccccc1O)c1cccc(F)c1	/	38*	10	-0.81	89*	12
CCOc1cc(S(=O)(=O)NCc2ccccc2)ccc1F	-1	19	-9	2.1	6	0
Cc1cccc(NCc2nc3ccccc3n2Cc2ccccc2)c1	1	66*	54*	0.35	/	-9
O/N=C/c1cc(Br)ccc1OCc1ccccc1F	/	/	/	-1.1	/	/
O=C(NCCCc1ccccc1)c1ccccc1O	2	8	-11	0.15	67*	26
Fc1ccc(C2C3=C(Nc4ncnn42)c2ccccc2OC3c2ccncc2)cc1 (stereo not drawn)	4	8	-8	-0.52	7	-2
C=CCNCc1cccn1-c1ccccc1	6	34*	-1	0.05	-11	-1
CN(C)c1ccnc2sc(C(=O)NCc3ccccc3)c(N)c12	10	63*	13	1	20	-12
O=C(c1cc(Cl)ccc1Cl)N1CCN(c2ccccn2)CC1	0	-9	7	0.53	3	4
Clc1ccc(Cl)c(-c2ccc(/C=N/c3ncn[nH]3)o2)c1	-6	12	4	0.58	1	6
O=C(c1ccc2c(c1)N(Cc1ccccc1)C(=O)c1ccccc1S2)N1CCCC1	10	45*	29	-2.5	/	-6
COc1ccc(-n2nnnc2SCC(=O)Nc2nc3c(s2)CCCC3)cc1	5	9	-6	-1.6	/	0
CC(=O)c1ccc(N2CCN(C(=O)C3(S(=O)(=O)c4ccc(Cl)cc4)CC3)CC2)cc1	6	27	-21	-0.17	13	-10
CCCOc1ccccc1N/C(=N/c1nc(C)cc(C)n1)NC(=O)COc1ccc(OC)cc1	2	7	40*	-1.1	/	-18
CS(=O)(=O)N(CC(=O)NC1CC2CCC1C2)c1cccc(C(F)(F)F)c1 (stereo not drawn)	-3	31*	-5	1	2	9
Cc1oc2c(c1C(=O)NCc1cc(C(=O)O)co1)CCCC2	-1	0	4	0.03	-15	-3
CCN1C(=O)CSC1=NC1C2CC3CC(C2)CC1C3 (stereo not drawn)	/	12	-5	0.17	88*	7
O=C(NC1CCCCC1)Sc1ccc(Cl)cc1	-1	0	2	0.8	12	-2
CCCC(C)C(=O)Nc1ccccc1C(=O)OCC (stereo not drawn)	2	10	20	0.08	/	10
Cc1ccc(C)c(SCC(=O)OCC(=O)c2ccco2)c1	4	2	-4	1.5	-12	0
COCCNCCCCOc1c(Cl)cc(C)cc1Br	/	-4	17	0.07	/	10
Cc1c(NC2=C(Cl)C(=O)N(c3ccccc3)C2=O)c(=O)n(-c2ccccc2)n1C	0	31*	7	-0.48	-5	4
